# PAD4 inh: inhibitors of human PAD4. Q9UM07. recombinant PAD4, RCA probe fluorescence polarization. inhibition, % at 6.36 µM. 330,000 compounds, 0.41% hits;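 active = percent inhibition above a cutoff equal to the mean of all tested compounds plus 3 SD, cut at about 15% in these data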;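 also: 0% = PAD4 with RCA probe and DMSO and 100% = probe without PAD4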
# LYPLA1 inh: blocks human lysophospholipase 1, a PME1 counter-screen; recombinant LYPLA1, FP-Rh probe fluorescence polarization; AID 2174; O75608; inhibition, % at 5.9 µM; 320,000 compounds, 0.16% hits;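 active = inhibition above the mean of all tested compounds plus 3 SD, set per campaign, cut at about 14% in these data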;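 also: inhibitors block serine hydrolase probe labeling of LYPLA1 so polarization falls; 0% = enzyme with DMSO and 100% = wells lacking LYPLA1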
# Target sequence (O75608 whole entry, looked up): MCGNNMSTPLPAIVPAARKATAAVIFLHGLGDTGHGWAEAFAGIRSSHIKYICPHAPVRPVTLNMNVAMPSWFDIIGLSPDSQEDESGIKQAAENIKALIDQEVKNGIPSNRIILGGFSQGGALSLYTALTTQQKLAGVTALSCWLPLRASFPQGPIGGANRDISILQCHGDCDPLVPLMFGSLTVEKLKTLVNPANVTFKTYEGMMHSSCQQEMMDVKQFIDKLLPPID
# LYPLA2 counter: blocks human lysophospholipase 2, a PME1 counter-screen. O95372. AID 2177. 320,000 compounds, 0.38% hits. recombinant LYPLA2, FP-Rh probe fluorescence polarization. inhibition, % at 5.9 µM;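 active = inhibition above the screen-wide mean plus 3 SD, limit set per campaign, cut at about 26% in these data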;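 also: 0% = LYPLA2 with DMSO and 100% = wells lacking LYPLA2 enzyme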
# PME-1 inh: PME-1 (human) inhibition. Q9Y570. recombinant PME-1, FP-Rh probe fluorescence polarization. inhibition, % at 5.9 µM. 320,000 compounds, 0.53% hits. AID 2130;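 active = inhibition above the campaign mean of all compounds plus 3 SD, cut at about 26% in these data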;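 also: competitive labeling of PME-1 active site by serine hydrolase directed probe; 0% = PME-1 with DMSO and 100% = wells lacking PME-1 enzyme; inhibitors block probe labeling so polarization falls and inhibition rises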
# Target sequence (Q9Y570 whole entry, looked up): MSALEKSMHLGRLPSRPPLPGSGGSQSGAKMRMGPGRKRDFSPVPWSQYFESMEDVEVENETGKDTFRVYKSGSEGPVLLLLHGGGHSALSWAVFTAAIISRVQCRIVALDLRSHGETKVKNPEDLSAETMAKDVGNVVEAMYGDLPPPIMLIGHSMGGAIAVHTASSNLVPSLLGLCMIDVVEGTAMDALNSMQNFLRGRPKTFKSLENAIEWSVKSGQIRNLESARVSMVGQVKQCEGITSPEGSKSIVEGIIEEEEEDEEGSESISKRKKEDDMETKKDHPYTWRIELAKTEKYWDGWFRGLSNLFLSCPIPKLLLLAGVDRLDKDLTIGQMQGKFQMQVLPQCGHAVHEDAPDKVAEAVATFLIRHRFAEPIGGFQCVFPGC
# RBBP9 inhibitor: inhibitors of human serine hydrolase RBBP9. O75884. recombinant RBBP9, FP-Rh probe fluorescence polarization. inhibition, % at 7.94 µM. 220,000 compounds, 0.2% hits. AID 1515;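 active = inhibition above the campaign mean of all tested compounds plus 3 SD, cut at about 14% in these data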;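 also: plate controls were DMSO wells with RBBP9 for no effect and wells lacking RBBP9 protein for full effect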
#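 Test system: recombinant human RBBP9; Timing: 30 min then 45 min, 25 °C; Detection: fluorescence polarization; Control set: RBBP9 with DMSO as uninhibited control, no-protein wells as full inhibition; Compound dosing: one concentration, 7.94 µM nominal, 0.794% DMSO; Probe or stimulus: FP-Rh activity-based probe, 375 nM before mixing.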
# Fam108B inh: blocks mouse Fam108B hydrolase in RBBP9 counter-screen; recombinant Fam108B, FP-Rh probe fluorescence polarization; inhibition, % at 9.51 µM; 300,000 compounds, 0.33% hits;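 active = inhibition above the screen mean inhibition plus 3 SD, computed separately per campaign, cut at about 18% in these data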;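 also: inhibitors lower polarization as less probe binds the enzyme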
# RBBP9 inh conf: human RBBP9 inhibition, confirmation | recombinant RBBP9, FP-Rh probe fluorescence polarization | shares compounds with RBBP9 inhibitor | 410 compounds, 36% hits | AID 1537 | inhibition, % at 7.94 µM;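 active = inhibition above the hit cutoff derived for the primary screen, cut at about 15% in these data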;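 also: 0% = RBBP9 with DMSO and 100% = wells lacking RBBP9 protein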
# Fam108b confirm: confirmation of mouse Fam108b serine hydrolase inhibitors | recombinant Fam108b, FP-Rh probe fluorescence polarization | 930 compounds, 44% hits | inhibition, % at 9.51 µM | shares compounds with Fam108B inh | AID 1978;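 active = inhibition above a limit from the primary screen, the mean over all compounds plus 3 SD, cut at about 19% in these data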;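 also: 0% = median of active Fam108b wells and 100% = catalytically dead S170A mutant; inhibitors free the probe so polarization falls as inhibition rises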
# Fam108b inh: inhibits mouse Fam108b in gel-based ABPP. shares compounds with Fam108B inh. recombinant Fam108b, fluorophosphonate probe. inhibition, % at 20 µM. 260 compounds, 44% hits; in the data active = inhibition above about 40%
# LYPLA1 confirm: counter-screen for PME1 inhibitors: confirmation of human LYPLA1 inhibitors | shares compounds with LYPLA1 inh | recombinant LYPLA1, FP-Rh probe fluorescence polarization | inhibition, % at 5.9 µM | 480 compounds, 69% hits;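 active = mean inhibition across replicates above the hit cutoff set in the primary screen, cut at about 15% in these data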;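 also: loss of FP-Rh probe labeling of LYPLA1 seen as lower polarization; 0% = LYPLA1 with DMSO and 100% = wells lacking LYPLA1 enzyme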
# LYPLA2 confirm: counter-screen for PME1 inhibitors: confirmation of human LYPLA2 inhibitors. shares compounds with LYPLA2 counter. recombinant LYPLA2, FP-Rh probe fluorescence polarization. inhibition, % at 5.9 µM. 1,100 compounds, 72% hits;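 active = mean inhibition across replicates above the hit cutoff set in the primary screen, cut at about 26% in these data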;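 also: blocked labeling of the enzyme by serine hydrolase FP-Rh probe lowers polarization; 0% = enzyme with DMSO and 100% = wells lacking LYPLA2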
# PAD4 FP conf: confirmation of human PAD4 inhibitors; shares compounds with PAD4 inh; recombinant PAD4, RCA probe fluorescence polarization; inhibition, % at 6.36 µM; 1,200 compounds, 28% hits; AID 488796;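 active = mean inhibition across replicates above the hit cutoff set by the earlier primary screen, cut at about 15% in these data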;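 also: inhibitors block active-site labeling by the probe so polarization falls; 0% = PAD4 with probe and DMSO and 100% = probe without PAD4 enzyme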
# The depositor's hits bear a star; . = no result shown. Compounds with a hit are over-represented: about 1.3% of the library has one in this group of screens.
SMILES,PAD4 inh,LYPLA1 inh,LYPLA2 counter,PME-1 inh,RBBP9 inhibitor,Fam108B inh,RBBP9 inh conf,PAD4 FP conf,others
Cc1cc(C)c(C)c(OCCCCN2CCCCC2)c1,-0.3,1.0,7.8,2.0,.,-0.8,.,.,
N#CC1=C(N)Oc2n[nH]c(-c3cccs3)c2C1c1ccoc1 (configuration not stated),-2.0,0.7,-0.5,5.3,-9.1,1.3,.,.,
O=c1c2ccccc2sn1-c1ccccc1,36.4*,1.2,3.7,-1.6,51.1*,0.0,49.8*,41.4*,
CCCN1C=CC(=C/C=C(\C#N)C(=O)OCC)C=C1,-1.4,0.1,-2.8,-5.9,-2.6,4.9,.,.,
COc1ccc(NC(=O)c2c(N)cnn2C)cc1,-3.2,3.8,4.3,-3.8,.,1.4,.,.,
CCOc1ccccc1NC(=O)N1CCCC(c2nc(-c3ccc(C)o3)no2)C1 (configuration not stated),0.4,0.6,2.0,6.2,-6.6,-0.2,.,.,
O=c1[nH]nc(CNc2ccc(O)cc2)c2ccccc12,55.2*,16.3*,34.2*,45.3*,17.0*,7.7,6.0,2.7,LYPLA1 confirm=5.0;LYPLA2 confirm=5.0
CC(C)CNC(=O)COC(=O)c1cc(S(=O)(=O)N2CCCCC2)ccc1N1CCOCC1,-1.0,2.2,-6.2,3.2,-3.4,7.7,.,.,
CC(=O)N(C1=C(Cl)C(=O)c2ccccc2C1=O)C1CCCCC1,17.2*,0.9,2.6,9.3,55.0*,3.5,89.0*,11.6,
COc1ccc(CNC(=O)C(OC(=O)c2ccco2)c2ccc(F)cc2)cc1 (configuration not stated),3.0,-0.7,-3.8,-2.7,.,-3.9,.,.,
O=C(NCc1ccccn1)c1ccc(OC2CCN(Cc3ccccc3)CC2)cc1,-2.2,1.2,2.9,0.3,.,5.7,.,.,
Cc1cc(N)ccc1-n1c(C)ccc1C,89.7*,55.6*,84.7*,90.2*,31.3*,42.5*,-55.6,-1.3,Fam108b confirm=3.7;LYPLA1 confirm=3.7;LYPLA2 confirm=4.3
Cc1ccccc1-n1sc2cc(F)ccc2c1=O,21.5*,2.2,14.8,1.7,62.8*,-0.2,72.2*,28.0*,
O=[N+]([O-])c1cccc(-c2csc(NN=Cc3cccc(O)c3)n2)c1,.,.,.,.,.,.,.,.,Fam108b inh=0.0
Cc1ccc(P(=O)(CO)c2ccc(C)cc2)cc1,-2.2,-1.3,2.0,-9.8,-5.9,0.7,.,.,
CCn1c(CSc2nnc(-c3ccncc3)n2C)nc2cc(C(=O)O)ccc21,52.5*,37.2*,40.8*,39.7*,17.3*,28.7*,21.5*,62.0*,Fam108b confirm=37.4*;Fam108b inh=15.0;LYPLA1 confirm=40.6*;LYPLA2 confirm=36.2*
O=C(Nc1ccc(Oc2ccc(Cl)cc2)c(Cl)c1)c1cc(I)cc(I)c1O,-1.6,12.9,-2.2,8.4,.,18.2*,.,.,Fam108b confirm=-2.3
COC(=O)/C(=C/Nc1ccc(O)cc1)[N+](=O)[O-],68.1*,9.7,10.4,15.7,38.1*,-3.1,8.6,1.6,
Cc1ccc(-n2nc(C)c3c2OC(N)=C(C#N)C3c2ccncc2)cc1 (configuration not stated),-5.2,-1.3,10.2,10.1,-3.3,4.8,.,.,
O=C(Oc1ccc(-c2cnc3ccccc3n2)cc1)c1ccc(Br)o1,39.1*,1.2,0.3,-6.8,16.9*,1.9,-4.2,27.1*,
O=S(=O)(c1cccs1)N1CN(Cc2ccco2)c2nc3ccccc3nc21,76.6*,30.4*,37.8*,33.7*,33.5*,27.8*,0.2,4.2,Fam108b confirm=9.2;LYPLA1 confirm=2.3;LYPLA2 confirm=8.4
C/C(=C\C(=O)c1cccnc1)Nc1ccc(O)cc1,97.5*,1.8,9.4,-16.2,42.8*,47.6*,9.9,6.1,Fam108b confirm=-2.9

# Bioassay records: PubChem, The Scripps Research Institute Molecular Screening Center
